Bioassay records from PubChem.
Rows were chosen to be rich in hits. Some 9.6% of all compounds tested hit in one or more screens of this group.
PMI act satM6P: activators of human phosphomannose isomerase at near-saturating mannose 6-phosphate; 190,000 compounds, 0.34% hits; activation factor at 20 µM; P34949; coupled PMI enzyme assay, resazurin fluorescence, 20 min; active compounds read high; 1 = untreated enzyme, 0 = substrate-free blank;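 active = activation factor of 2 or more at 20 µM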
Target sequence (P34949 whole entry, looked up): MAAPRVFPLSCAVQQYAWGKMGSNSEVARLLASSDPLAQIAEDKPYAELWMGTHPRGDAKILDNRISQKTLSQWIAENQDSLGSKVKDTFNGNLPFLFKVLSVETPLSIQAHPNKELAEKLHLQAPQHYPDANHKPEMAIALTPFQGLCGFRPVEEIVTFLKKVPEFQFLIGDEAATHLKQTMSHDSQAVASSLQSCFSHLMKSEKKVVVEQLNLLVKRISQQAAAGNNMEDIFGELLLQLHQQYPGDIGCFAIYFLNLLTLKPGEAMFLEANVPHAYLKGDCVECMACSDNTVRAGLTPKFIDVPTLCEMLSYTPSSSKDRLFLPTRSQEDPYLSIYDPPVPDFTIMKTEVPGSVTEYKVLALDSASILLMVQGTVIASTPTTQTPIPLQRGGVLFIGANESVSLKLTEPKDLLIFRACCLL
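Technique: Diaphorase-driven resazurin-to-resorufin fluorescence, excitation 544, emission 590 nm | Assay system: Human PMI in coupled enzyme assay | Times: Enzyme reaction with compound 20 min at room temperature | Medium: HEPES-buffered pH 7.4 with magnesium and detergent | Reagent: Mannose-6-phosphate 1.0 mM (near-saturating) plus 0.22 mM NADP+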
Lmaj promast: reduces viability of Leishmania major promastigotes. resazurin fluorescence viability. inhibition, % at 10 µM. 200,000 compounds, 9% hits; in the data active = inhibition above about 50%;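 note: promastigotes grown with compound for 44 hours at 28 °C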
PMI activator: increases human mannose-6-phosphate isomerase activity. activation factor at 20 µM. AID 1214. P34949. 190,000 compounds, 0.005% hits. purified human PMI, coupled resazurin fluorescence, 20 min; active compounds read high; 1 = vehicle control, 0 substrate-free wells;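 active = activation factor of 2 or more at 20 µM, relative to plate controls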
HCT116 bCat-KO: beta-catenin-lacking colon tumor cell growth suppression | HCT116 beta-catenin knockout viability, CellTiter-Glo, 60 h; active compounds read low | viability, % at 10 µM | 140,000 compounds, 1.5% hits;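 active = viability at or under a set limit, the compound median less 4 SD, cut at about 6% in these data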
PTEN del growth: PTEN-deleted cell growth suppression; HCT116 PTEN-null viability, CellTiter-Glo, 60 h; active compounds read low; viability, % at 10 µM; 140,000 compounds, 1.2% hits;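 active = viability at or below a set limit, 4 SD under the median of all tested compounds, cut at about 3.7% in these data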;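 note: PTEN knockout HCT116 line with beta catenin targeted HCT116 as companion control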
Numbers stand for hits.

Results for Nc1cccc(CCc2nc3cc4ccccc4cc3[nH]2)c1 ?
PMI act satM6P: inactive; Lmaj promast: 97.1; PMI activator: inactive; HCT116 bCat-KO: inactive; PTEN del growth: inactive

Results for Cc1cc2c(OCC(O)CN3CCCCC3)cccc2[nH]1 (configuration not stated) ?
PMI act satM6P: inactive; Lmaj promast: inactive; PMI activator: inactive

How did Cc1cc(OCC(=O)N(C(C)C)C(C)C)cc(C)c1Br do in these assays?
PMI act satM6P: inactive; Lmaj promast: inactive; PMI activator: inactive; HCT116 bCat-KO: inactive; PTEN del growth: inactive

Results for CCS(=O)(=O)c1ccc(OC)c(N=Nc2ccc(O)c3ncccc23)c1 ?
PMI act satM6P: inactive; Lmaj promast: 100; PMI activator: inactive

How did COc1ccc(-n2c3c(cc(C(=O)NNc4ccccc4)c2=O)C(=O)CC(C)(C)C3)cc1 do in these assays?
PMI act satM6P: 2.1; Lmaj promast: 60; PMI activator: inactive

How did CCc1ccc2nc3n[nH]c(N)c3cc2c1 do in these assays?
PMI act satM6P: inactive; Lmaj promast: inactive; PMI activator: inactive; HCT116 bCat-KO: inactive; PTEN del growth: inactive

How did COc1ccc(-c2c[n+](CC(=O)OC3CC(C)CCC3C(C)C)c3n2CCC3)cc1 (configuration not stated) do in these assays?
PMI act satM6P: inactive; Lmaj promast: 100.4; PMI activator: inactive

Results for Cc1ccc(NC(=S)NC2CCN(Cc3ccccc3)CC2)cc1 ?
PMI act satM6P: inactive; Lmaj promast: 100; PMI activator: inactive; HCT116 bCat-KO: inactive; PTEN del growth: inactive

How did c1ccc(C2CCCN(Cc3nc(CC4CC4)no3)CC2)cc1 (configuration not stated) do in these assays?
Lmaj promast: inactive

What do the screens show for `C=CCn1c(SCC#N)nc2c(c1=O)C(C)(C)Cc1ccccc1-2`?
PMI act satM6P: inactive; Lmaj promast: 96.4; PMI activator: inactive; HCT116 bCat-KO: inactive; PTEN del growth: inactive

Results for CC(=O)Nc1ccc(C2(c3ccc(NC(C)=O)cc3)C(=O)Nc3ccccc32)cc1 ?
PMI act satM6P: inactive; Lmaj promast: inactive; PMI activator: inactive

What do the screens show for `CCC(C)(C)c1ccc(OCCCC[n+]2cccc(C)c2)c(C(C)(C)CC)c1`?
PMI act satM6P: inactive; Lmaj promast: 100; PMI activator: inactive

Results for Cc1cc(C)cc(N(C(=O)CCC(=O)Nc2ccccn2)C(C(=O)NC(C)C)c2ccc(O)cc2)c1 (configuration not stated) ?
PMI act satM6P: inactive; Lmaj promast: inactive; PMI activator: inactive

How did Cc1ccc2occ(CN3CCN(Cc4ccccc4)CC3)c(=O)c2c1 do in these assays?
PMI act satM6P: inactive; Lmaj promast: inactive; PMI activator: inactive; HCT116 bCat-KO: inactive; PTEN del growth: inactive

What do the screens show for `O=C1NC2(CCC3(CC2)OCCO3)NN1c1ccc(Cl)cc1`?
PMI act satM6P: 2.7; Lmaj promast: inactive; PMI activator: inactive

Results for Cc1ccc2[nH]c(=O)c(C(c3nnnn3CCc3ccccc3)N3CCOCC3)cc2c1 (configuration not stated) ?
PMI act satM6P: inactive; Lmaj promast: 96.8; PMI activator: inactive; HCT116 bCat-KO: inactive; PTEN del growth: inactive

How did COc1cccc(OC)c1C(=O)OCC(=O)NC(=O)NCc1ccccc1 do in these assays?
PMI act satM6P: inactive; Lmaj promast: inactive; PMI activator: inactive

Results for CCOc1ccc(CC(=O)C2C(=O)CCCC2=O)cc1OCC ?
PMI act satM6P: 2.1; Lmaj promast: inactive; PMI activator: inactive; HCT116 bCat-KO: inactive; PTEN del growth: inactive

What do the screens show for `O=C(CCNC(=O)c1ccco1)Nc1ccc(N2CCOCC2)cc1`?
PMI act satM6P: inactive; Lmaj promast: inactive; PMI activator: inactive

What do the screens show for `COc1ccc(-n2c3c(cc(C(=O)N4CCN(CCO)CC4)c2=O)C(=O)CC(C)(C)C3)cc1`?
PMI act satM6P: inactive; Lmaj promast: inactive; PMI activator: inactive; HCT116 bCat-KO: inactive; PTEN del growth: inactive

Results for Cc1cccc(OCC(O)CN2CCN(C3CCCCC3)CC2)c1 (configuration not stated) ?
PMI act satM6P: inactive; Lmaj promast: 91; PMI activator: inactive; HCT116 bCat-KO: inactive; PTEN del growth: inactive
